Measurements reported in ChEMBL document CHEMBL3352166, “Structure-guided design and development of novel benzimidazole class of compounds targeting DNA gyraseB enzyme of Staphylococcus aureus” (Bioorg Med Chem, 2014).
≈ marks a conversion by molar mass, not a printed value.

Legend:
DNA gyrase subunit B = DNA gyrase subunit B (Staphylococcus aureus, UniProt P0A0K8); test: Inhibition of Staphylococcus aureus DNA gyrase B ATPase activity
DNA gyrase = DNA gyrase (Staphylococcus aureus, UniProt P0A0K8+P20831); test: Inhibition of Staphylococcus aureus DNA gyrase-mediated supercoiling of relaxed DNA using pBR 322 as substrate by agarose gel electrophoresis analysis; assay type: protein-complex assay
[1] = Cytotoxicity against human HEK293 cells assessed as reduction in cell viability at 100 uM after 72 hrs by MTT assay; assay type: cell-based; settings: read-out: INH
Method in brief: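 HEK-293 cells were seeded at 5000 per well and left 24 h, then washed. They were exposed to 100 µM in RPMI + 5% FBS + 1% penicillin/streptomycin, with final DMSO ≤0.5%, for 72 h at 37 °C in 5% CO2. DMSO-treated cultures served as controls. Viability was read by MTT at 570 nm, in triplicate, as percentage inhibition.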

Staphylococcus aureus [2] = test: Antimicrobial activity against methicillin-resistant Staphylococcus aureus MTCC 96 after 16 to 24 hrs by agar dilution method; assay type: functional
Method in brief: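 Agar dilution per CLSI guidelines on Mueller-Hinton agar. Overnight colonies suspended to about 10^6 cfu/mL, and 1 mL added to 19 mL medium. Stocks in 0.9% saline, tested over about 10 doubling dilutions from 100 µM to 0.1 µM. Plates incubated at 35 °C in ambient air for 16-20 h. MIC taken as the lowest concentration preventing visible growth.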

Staphylococcus aureus [3] = test: Antimicrobial activity against Staphylococcus aureus MTCC 3160 after 16 to 24 hrs by agar dilution method; assay type: functional
Method in brief: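 MIC by agar dilution per CLSI on Mueller-Hinton agar. Overnight colonies were suspended to about 10^6 cfu/mL, and 1 mL was added to 19 mL medium. Compounds were made up in 0.9% saline and tested over about 10 doubling dilutions, 100 µM to 0.1 µM. Plates ran 16-20 h at 35 °C in ambient air. MIC was the lowest concentration preventing visible growth.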

Staphylococcus aureus [4] = test: Inhibition of biofilm formation in methicillin-resistant Staphylococcus aureus MTCC 96 after 24 hr incubation by tissue culture plate method; settings: MTCC 96, 24 h

Sequence of DNA gyrase subunit B (P0A0K8 whole entry): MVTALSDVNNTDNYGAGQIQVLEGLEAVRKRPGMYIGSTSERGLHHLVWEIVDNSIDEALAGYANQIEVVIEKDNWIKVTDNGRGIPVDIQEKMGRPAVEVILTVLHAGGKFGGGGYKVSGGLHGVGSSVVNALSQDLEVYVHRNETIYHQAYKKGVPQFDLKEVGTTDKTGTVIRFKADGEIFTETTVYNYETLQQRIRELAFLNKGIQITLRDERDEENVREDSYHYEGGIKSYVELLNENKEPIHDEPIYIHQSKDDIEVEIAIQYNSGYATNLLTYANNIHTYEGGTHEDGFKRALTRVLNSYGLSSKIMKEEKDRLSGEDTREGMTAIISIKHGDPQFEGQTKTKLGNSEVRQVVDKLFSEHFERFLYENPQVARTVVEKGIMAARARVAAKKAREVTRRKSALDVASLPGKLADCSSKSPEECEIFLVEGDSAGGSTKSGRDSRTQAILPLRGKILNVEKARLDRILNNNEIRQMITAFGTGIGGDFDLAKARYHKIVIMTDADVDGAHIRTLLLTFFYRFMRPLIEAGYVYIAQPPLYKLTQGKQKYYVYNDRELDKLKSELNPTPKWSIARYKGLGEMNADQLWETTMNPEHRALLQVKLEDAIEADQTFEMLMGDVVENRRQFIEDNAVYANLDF
Sequence of DNA gyrase (P0A0K8 whole entry): as above
Sequence of DNA gyrase (P20831 whole entry): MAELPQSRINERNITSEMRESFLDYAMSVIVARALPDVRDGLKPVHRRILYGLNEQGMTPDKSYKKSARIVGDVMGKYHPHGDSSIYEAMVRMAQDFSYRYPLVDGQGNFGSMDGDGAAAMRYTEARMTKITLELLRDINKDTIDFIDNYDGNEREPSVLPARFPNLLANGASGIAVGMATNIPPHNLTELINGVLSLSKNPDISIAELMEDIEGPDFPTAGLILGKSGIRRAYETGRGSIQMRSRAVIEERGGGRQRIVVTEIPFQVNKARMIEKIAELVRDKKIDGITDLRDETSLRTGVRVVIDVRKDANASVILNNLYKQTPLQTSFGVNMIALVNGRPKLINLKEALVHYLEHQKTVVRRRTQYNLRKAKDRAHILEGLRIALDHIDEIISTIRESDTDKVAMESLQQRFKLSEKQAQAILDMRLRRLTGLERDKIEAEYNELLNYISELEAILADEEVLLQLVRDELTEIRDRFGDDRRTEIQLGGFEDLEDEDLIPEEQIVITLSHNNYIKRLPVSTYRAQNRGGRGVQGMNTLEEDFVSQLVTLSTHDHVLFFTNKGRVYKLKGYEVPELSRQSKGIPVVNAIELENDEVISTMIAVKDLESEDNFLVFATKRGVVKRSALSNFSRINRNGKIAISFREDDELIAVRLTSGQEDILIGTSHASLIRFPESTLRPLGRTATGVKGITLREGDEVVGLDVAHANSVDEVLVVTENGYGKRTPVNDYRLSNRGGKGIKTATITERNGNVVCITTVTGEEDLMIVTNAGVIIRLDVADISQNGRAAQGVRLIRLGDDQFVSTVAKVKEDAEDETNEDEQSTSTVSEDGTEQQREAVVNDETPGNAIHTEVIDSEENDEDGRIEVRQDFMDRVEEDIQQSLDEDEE

SMILES	IC50 (DNA gyrase subunit B) [µM]	IC50 (DNA gyrase) [µM]	cytotoxicity at 72 h, 100 µM [1] [%]	MIC (Staphylococcus aureus [2]) [µM]	MIC (Staphylococcus aureus [3]) [µM]	IC50 (Staphylococcus aureus [4]) [µM]
Cc1sc2nc(SCC(=O)Nc3cccc(C(=O)O)c3)nc(O)c2c1C	17.3	8.22	–	–	–	–
Cc1sc2nc(SCC(=O)Nc3ccc(Cl)c(C(=O)O)c3)nc(O)c2c1C	77.3	> 50	–	–	–	–
O=c1nc(/C=C/c2ccc(/C=C/c3cc(C(F)(F)F)[nH]c(=O)n3)cc2)cc(C(F)(F)F)[nH]1	42.2	24.9	–	–	–	–
CNc1cc(CCNC(=O)c2ccc3oc(O)nc3c2)nc(-c2ccncc2)n1	92.1	> 50	–	–	–	–
CC(=O)Nc1ccc(OCC[n+]2ccc(CCS(=O)(=O)[O-])cc2)cc1	77.1	45.1	–	–	–	–
Cc1cc2ncn(CC(O)COc3cccc(C(=O)O)c3)c2cc1C (stereo not drawn)	12.9	3.13	–	–	–	–
O=C(O)CCCC(=O)Nc1ccc(-c2nc3ccccc3[nH]2)cc1	12.6	2.9	–	–	–	–
O=C(O)CCC(=O)Nc1ccc(NC(=O)c2ccco2)cc1	12.9	3.13	–	–	–	–
CC(Cc1c[nH]c2ccccc12)NC(=O)CSS(=O)(=O)O (stereo not drawn)	89.9	> 50	–	–	–	–
CCc1cc(=O)nc(SCC(=O)Nc2cccc(C(=O)O)c2)[nH]1	65	> 50	–	–	–	–
CCOc1cc(/C=C(\C#N)c2nc3ccc(C)cc3[nH]2)ccc1OCC(=O)O	82.1	> 50	–	–	–	–
O=C(O)CC(=O)Nc1ccc(-c2nc3ccccc3[nH]2)cc1	6.91	6.12	7.2	21.2 (≈ 6.25 µg/mL)	42.3 (≈ 12.5 µg/mL)	47.8
O=C(O)CCC(=O)Nc1ccc(-c2nc3ccccc3[nH]2)cc1	7.32	6.12	2.9	40.4 (≈ 12.5 µg/mL)	20.2 (≈ 6.25 µg/mL)	88.3
COC(=O)CCCC(=O)Nc1ccc(-c2nc3ccccc3[nH]2)cc1	36.3	25	9.7	148 (≈ 50 µg/mL)	148 (≈ 50 µg/mL)	> 100
O=C(O)CCCCC(=O)Nc1ccc(-c2nc3ccccc3[nH]2)cc1	5.7	6.12	32.1	37 (≈ 12.5 µg/mL)	37 (≈ 12.5 µg/mL)	81.5
O=C(O)CC(=O)Nc1ccc(-c2nc3cc(F)ccc3[nH]2)cc1	13.4	16.3	18.1	79.8 (≈ 25 µg/mL)	79.8 (≈ 25 µg/mL)	> 100
O=C(O)CCC(=O)Nc1ccc(-c2nc3cc(F)ccc3[nH]2)cc1	17.6	12	28.7	38.2 (≈ 12.5 µg/mL)	38.2 (≈ 12.5 µg/mL)	82.7
COC(=O)CCCC(=O)Nc1ccc(-c2nc3cc(F)ccc3[nH]2)cc1	18.6	10.7	33.8	32.2 (≈ 11.4 µg/mL)	70.3 (≈ 25 µg/mL)	59.3
O=C(O)CCCCC(=O)Nc1ccc(-c2nc3cc(F)ccc3[nH]2)cc1	15.3	7.1	29	59.3 (≈ 21.1 µg/mL)	35.2 (≈ 12.5 µg/mL)	> 100
O=C(O)CC(=O)Nc1ccc(-c2nc3cc(Cl)ccc3[nH]2)cc1	26.3	18.2	25.6	75.8 (≈ 25 µg/mL)	75.8 (≈ 25 µg/mL)	> 100
O=C(O)CCC(=O)Nc1ccc(-c2nc3cc(Cl)ccc3[nH]2)cc1	11.2	9.8	31.7	36.4 (≈ 12.5 µg/mL)	36.4 (≈ 12.5 µg/mL)	53.2
O=C(O)CCCC(=O)Nc1ccc(-c2nc3cc(Cl)ccc3[nH]2)cc1	9.85	9.13	45.5	69.8 (≈ 25 µg/mL)	34.9 (≈ 12.5 µg/mL)	> 100
